Consider 33 compounds from ChEMBL document CHEMBL2434875, “Novel nonsecosteroidal VDR agonists with phenyl-pyrrolyl pentane skeleton” (Eur J Med Chem, 2013).

Molecules are shown by their SMILES. Calls of active or inactive are those of the source. The calls are words filed in the database; no cut-off is given here.

By IC50 is commonly meant the concentration that gives 50% inhibition.

In data set [1] the test system is MCF7. The experiment in a line: Cytotoxicity against human MCF7 cells at >50 uM after 48 hrs by MTT assay. It counts as functional, cell-based. Summed up:
(§1)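 HaCaT or MCF-7 cells grown 48 h at 37 °C, 5% CO₂, no medium change. MTT (5 mg/mL) with DMEM added, 4 h. Medium replaced by DMSO to dissolve formazan, A570 read. IC50 from log-linear dose regression. Compounds above 85% efficacy rescreened for the final IC50. Triplicate experiments.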
For orientation: Tetrazolium dyes change colour on reduction, which living cells bring about.

Data set [2] concerns HaCaT. Put plainly: Cytotoxicity against human HaCaT cells at >50 uM after 48 hrs by MTT assay. It counts as functional, cell-based. The essentials:
as §1

Data set [3] has as its target T1, Vitamin D3 receptor (Homo sapiens) (UniProt P11473).
T1 sequence (whole entry): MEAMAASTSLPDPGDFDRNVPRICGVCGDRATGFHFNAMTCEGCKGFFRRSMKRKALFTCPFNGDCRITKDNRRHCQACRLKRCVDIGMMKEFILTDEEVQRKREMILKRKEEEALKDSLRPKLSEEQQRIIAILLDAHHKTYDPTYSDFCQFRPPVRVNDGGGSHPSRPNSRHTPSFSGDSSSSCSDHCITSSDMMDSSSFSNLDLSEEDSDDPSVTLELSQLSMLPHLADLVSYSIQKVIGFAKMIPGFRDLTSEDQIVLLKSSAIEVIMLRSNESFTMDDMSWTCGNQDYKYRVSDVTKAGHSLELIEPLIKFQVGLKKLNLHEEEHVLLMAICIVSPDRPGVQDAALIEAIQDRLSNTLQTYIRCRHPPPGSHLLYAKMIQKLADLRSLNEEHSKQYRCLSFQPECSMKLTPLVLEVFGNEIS
The experiment in a line: Agonist activity at VDR in human HL60 cells assessed as induction of cell differentiation at >50 uM after 96 hrs by NBT reduction assay. It counts as cell-based. Conditions: HL-60.

The test system of data set [4] is Mus musculus. The experiment in a line: In vivo calcemic activity in ICR mouse assessed as serum calcium level at 5 ug/kg, sc administered for 7 days (reference value: 8.76 mg/dL). Conditions: 0.005 mg/kg, 168 h. It counts as ADME, organism-based.
The test system of data set [5] is MCF7. Put plainly: Cytotoxicity against human MCF7 cells after 48 hrs by MTT assay. It counts as functional, cell-based. Conditions: MCF7, 48 h. The essentials: as §1
In data set [6] the test system is HaCaT. Put plainly: Cytotoxicity against human HaCaT cells after 48 hrs by MTT assay. It counts as functional, cell-based. The essentials: as §1
The subject of data set [7] is Mus musculus. The experiment in a line: In vivo calcemic activity in ICR mouse assessed as serum calcium level at 30 mg/kg, sc administered for 7 days (reference value: 8.76 mg/dL). Conditions: 168 h. It counts as ADME, organism-based. Details: dose 30 mg/kg, route subcutaneous.
Data set [8] relates to Mus musculus. Put plainly: In vivo calcemic activity in ICR mouse assessed as serum calcium level at 10 mg/kg, sc administered for 7 days (reference value: 8.76 mg/dL). It counts as ADME, organism-based. Details: dose 10 mg/kg, route subcutaneous. The settings on record: 168 h.
In data set [9] the test system is Mus musculus. The experiment in a line: In vivo calcemic activity in ICR mouse assessed as serum calcium level at 0.5 mg/kg, sc administered for 7 days (reference value: 8.76 mg/dL). It counts as ADME, organism-based. Details: dose 0.5 mg/kg, route subcutaneous. The settings on record: 168 h.

`CCn1c(C(=O)NCC(=O)OC)ccc1C(CC)(CC)c1ccc(OCC(=O)C(C)(C)C)c(C)c1`: the “growth inhibition (GI)” value in data set [1] and in [2] was “inactive” in each case.

For the compound `CCn1c(C(=O)NCCC(=O)O)ccc1C(CC)(CC)c1ccc(OCC(=O)C(C)(C)C)c(C)c1`, the outcome in data set [3] was inactive. Regarding `CCC(CC)(c1ccc(OCC(O)C(C)(C)C)c(C)c1)c1ccc(C(=O)NCCC(=O)O)n1C` (stereo unspecified), the “growth inhibition (GI)” value in data set [1] and in data set [2] was “inactive” throughout. As for `CCn1c(C(=O)N[C@@H](CC(=O)OC)C(=O)OC)ccc1C(CC)(CC)c1ccc(OCC(=O)C(C)(C)C)c(C)c1`, in [3], the result was inactive. Regarding `CCC(CC)(c1ccc(OCC(O)C(C)(C)C)c(C)c1)c1ccc(C(=O)N[C@@H](C)C(=O)O)n1C` (stereo partly specified), the outcome in data set [3] was inactive. In the case of `C=C1/C(=C\C=C2/CCC[C@]3(C)[C@@H]([C@H](C)CC[C@@H](O)C(C)C)CC[C@@H]23)C[C@@H](O)C[C@@H]1O` [TACALCITOL], the Activity in data set [4] was 12.14 mg/dL. Besides, the 50% inhibitory concentration (IC50) in [5] was 57 nM; in data set [6], 2070 nM. For `CCC(CC)(c1ccc(OCC(=O)C(C)(C)C)c(C)c1)c1ccc(C(=O)NCC(=O)OC)n1C`, the “growth inhibition (GI)” value in data set [1] and in data set [2] was “inactive” each time.

Take `CCC(CC)(c1ccc(OCC(O)C(C)(C)C)c(C)c1)c1ccc(C(=O)NCCCO)n1C` (stereo unspecified): in [5], the 50% inhibitory concentration (IC50) is 16400 nM. The “growth inhibition (GI)” value in data set [2] is “inactive”.

On to `CCn1c(C(=O)N[C@@H](C)C(=O)O)ccc1C(CC)(CC)c1ccc(OCC(=O)C(C)(C)C)c(C)c1`, for which the result in data set [3] was inactive. On the same count and under the same terms, next, `CCn1c(C(=O)NCCCO)ccc1C(CC)(CC)c1ccc(OCC(O)C(C)(C)C)c(C)c1` (stereo unspecified): “inactive”. For `CCn1c(C(=O)NCCC(=O)OC)ccc1C(CC)(CC)c1ccc(OCC(=O)C(C)(C)C)c(C)c1`, the result in data set [3] was inactive. On to `CCC(CC)(c1ccc(OCC(=O)C(C)(C)C)c(C)c1)c1ccc(C(=O)NCCC(=O)OC)n1C`, for which, in data set [1], the “growth inhibition (GI)” value was “inactive”. For the same compound, the IC50 in [6] was found to be 28900 nM. In the case of `CCC(CC)(c1ccc(OCC(=O)C(C)(C)C)c(C)c1)c1ccc(C(=O)N[C@@H](C)C(=O)OC)n1C`, the outcome in data set [3] was inactive. Regarding `CCn1c(C(=O)N[C@H](CO)CCO)ccc1C(CC)(CC)c1ccc(OCC(O)C(C)(C)C)c(C)c1` (stereo partly specified), the IC50 in data set [5] was found to be 300 nM; in [6], 1250 nM. For `CCC(CC)(c1ccc(OCC(=O)C(C)(C)C)c(C)c1)c1ccc(C(=O)NCC(=O)O)n1C`, the outcome in data set [3] was inactive. For `CCC(CC)(c1ccc(OCC(O)C(C)(C)C)c(C)c1)c1ccc(C(=O)N[C@H](CO)CCO)n1C` (stereo partly specified), the Activity in data set [7] is 8.94 mg/dL; in data set [8] it was 9.29 mg/dL; in data set [9], 8.91 mg/dL. Also, the results for the half-maximal inhibitory concentration (IC50) in data set [5] and in [6] were 7.83 nM and 190 nM, respectively. Regarding `CCn1c(C(=O)NCCO)ccc1C(CC)(CC)c1ccc(OCC(O)C(C)(C)C)c(C)c1` (stereo unspecified), the IC50 in [5] amounted to 1810 nM; in data set [6], 2080 nM.

On to `CCn1c(C(=O)N[C@@H](C)C(=O)OC)ccc1C(CC)(CC)c1ccc(OCC(=O)C(C)(C)C)c(C)c1`, for which the outcome in data set [3] was inactive. Turning to `CCC(CC)(c1ccc(OCC(=O)C(C)(C)C)c(C)c1)c1ccc(C(=O)N[C@@H](C)C(=O)O)n1C`, the “growth inhibition (GI)” value in data set [1] and in data set [2] was “inactive” each time. Turning to `CCn1c(C(=O)N[C@@H](C)CO)ccc1C(CC)(CC)c1ccc(OCC(O)C(C)(C)C)c(C)c1` (stereo partly specified), the Activity was 9.08 mg/dL in data set [7], 8.3 mg/dL in data set [8] and 8.09 mg/dL in data set [9]. Further, the IC50 turned out to be 307 nM in data set [5] and 2060 nM in data set [6]. As for `CCC(CC)(c1ccc(OCC(=O)C(C)(C)C)c(C)c1)c1ccc(C(=O)NCCC(=O)O)n1C`, the result in data set [3] was inactive. The same measure, in the same setting: the same measure for `CCC(CC)(c1ccc(OCC(=O)C(C)(C)C)c(C)c1)c1ccc(C(=O)N[C@@H](CC(=O)OC)C(=O)OC)n1C`: “inactive”. For the compound `CCn1c(C(=O)N[C@@H](CC(=O)O)C(=O)O)ccc1C(CC)(CC)c1ccc(OCC(=O)C(C)(C)C)c(C)c1`, the outcome in data set [3] was inactive. The same measure, in the same setting: next, `CCn1c(C(=O)N[C@@H](CC(=O)O)C(=O)O)ccc1C(CC)(CC)c1ccc(OCC(O)C(C)(C)C)c(C)c1` (stereo partly specified): “inactive”. Regarding `CCn1c(C(=O)NCC(=O)O)ccc1C(CC)(CC)c1ccc(OCC(O)C(C)(C)C)c(C)c1` (stereo unspecified), in data set [3], the result was inactive.

Turning to `CCC(CC)(c1ccc(OCC(O)C(C)(C)C)c(C)c1)c1ccc(C(=O)N[C@@H](CC(=O)O)C(=O)O)n1C` (stereo partly specified), the result in data set [3] was inactive.

On to `CCn1c(C(=O)NCCC(=O)O)ccc1C(CC)(CC)c1ccc(OCC(O)C(C)(C)C)c(C)c1` (stereo unspecified), for which the “growth inhibition (GI)” value in data set [1] and in data set [2] was “inactive” each time.

`CCC(CC)(c1ccc(OCC(=O)C(C)(C)C)c(C)c1)c1ccc(C(=O)N[C@@H](CC(=O)O)C(=O)O)n1C` yielded an IC50 in data set [5] of 160 nM. Moreover, the “growth inhibition (GI)” value in [2] is “inactive”. Regarding `CCC(CC)(c1ccc(OCC(O)C(C)(C)C)c(C)c1)c1ccc(C(=O)NCC(=O)O)n1C` (stereo unspecified), the “growth inhibition (GI)” value in data set [1] is “inactive”. In data set [6], this compound had an IC50 of 9810 nM. As for `CCC(CC)(c1ccc(OCC(O)C(C)(C)C)c(C)c1)c1ccc(C(=O)NCCO)n1C` (stereo unspecified), the outcome in data set [3] was inactive. The same measure, in the same setting: the same measure for `CCn1c(C(=O)NCC(=O)O)ccc1C(CC)(CC)c1ccc(OCC(=O)C(C)(C)C)c(C)c1`: “inactive”.

As for `CCC(CC)(c1ccc(OCC(O)C(C)(C)C)c(C)c1)c1ccc(C(=O)N[C@@H](C)CO)n1C` (stereo partly specified), the “growth inhibition (GI)” value in [1] is “inactive”. In addition, the half-maximal inhibitory concentration (IC50) in data set [6] was determined as 15700 nM.

Turning to `CCn1c(C(=O)N[C@@H](C)C(=O)O)ccc1C(CC)(CC)c1ccc(OCC(O)C(C)(C)C)c(C)c1` (stereo partly specified), the IC50 in [5] was 180 nM. Moreover, in data set [2], the “growth inhibition (GI)” value was “inactive”.
